# Results gathered from unrelated publications.
# Lines come from different studies, so protocols differ.
# BTK: Tyrosine-protein kinase BTK (BTK, Homo sapiens, UniProt Q06187)
# AKT2: RAC-beta serine/threonine-protein kinase (AKT2, Homo sapiens, UniProt P31751)
SMILES,target,assay,setting,endpoint,result
CCCCC(=O)Nc1ccc(-c2ccc3ncn(CCC)c(=O)c3c2)cn1,"Mast/stem cell growth factor receptor Kit (KIT, Homo sapiens, UniProt P10721, T670I/V559D)","binding, competition with immobilised ligand",0.5 µM,remaining binding,79%
C#Cc1cnc(Nc2ccnc(CO)c2)nc1Nc1ccccc1S(C)(=O)=NC#N (centres unmarked),"Atypical kinase COQ8A, mitochondrial (COQ8A, Homo sapiens, UniProt Q8NI60)",cell-free assay,1 µM,remaining signal,97%
C1=C/COCc2cc(ccc2OCCN2CCCC2)Nc2nccc(n2)-c2cccc(c2)COC/1,"Myosin light chain kinase, smooth muscle (MYLK, Homo sapiens, UniProt Q15746)",binding,0.1 µM,remaining binding,83%
C[C@H](NC(=O)C(=O)Nc1ccccc1C(C)(C)C)C(=O)N[C@@H](CC(=O)O)C(=O)COc1c(F)c(F)cc(F)c1F,"Caspase-4 (Casp4, Mus musculus, UniProt P70343)","enzyme activity, inhibitor",,kinact/KI,448000 M⁻¹ s⁻¹
COc1ccc2oc(-c3ccc4nc(N)oc4c3)c/c(=N\c3ccccc3NC(=O)CCN)c2c1,BTK,binding,1 µM,remaining binding,96%
Cc1nc(Nc2ncc(C(=O)Nc3c(C)cccc3Cl)s2)cc(N2CC[C@H](O)C2)n1,BTK,"enzyme activity, inhibitor, mobility shift",1 nM,inhibition,72%
Cc1cc(-c2ccnc3[nH]cc(F)c23)cc(F)c1[C@@]1(O)[C@H](C)CN(C(=O)CN)C[C@@H]1C,AKT2,"enzyme activity, inhibitor",15 nM,remaining activity,94.5%
N#Cc1ccc(NC(=O)Nc2ccccc2)cc1,"Mast/stem cell growth factor receptor Kit (KIT, Homo sapiens, UniProt P10721, D816V)","cell-free assay, competition with immobilised ligand",25 µM,remaining binding,89%
[2H]c1cc(C)c(NC(=O)c2cnc(Nc3cc(N4CCCCC4)nc(C)n3)s2)c(Cl)c1,BTK,"enzyme activity, inhibitor, mobility shift",100 pM,inhibition,> 50%
C#Cc1cc(-c2cc(Nc3nc(N[C@@H](C)c4ccc(F)cn4)ncc3Cl)n[nH]2)ccc1C=O,"Mitogen-activated protein kinase 12 (MAPK12, Homo sapiens, UniProt P53778)","enzyme activity, inhibitor",0.2 µM,inhibition,1.88%
Cc1nc(Nc2ncc(C(=O)Nc3c(C)cccc3Cl)s2)cc(N2CC[C@@H](N)C2)n1,BTK,"enzyme activity, inhibitor, mobility shift",1 nM,inhibition,71%
Cc1cc(-c2ccnc3[nH]cc(F)c23)cc(F)c1[C@@]1(O)[C@H](C)CN(C2CCS(=O)(=O)CC2)C[C@@H]1C,AKT2,"enzyme activity, inhibitor",0.1 µM,remaining activity,103%
Cc1cc(O)c(-c2ccc([C@@H](C)CN(C)C)cc2)c2c1[nH]c(=O)c1sccc12,"Ribosomal protein S6 kinase alpha-5, N-terminal kinase domain (RPS6KA5, Homo sapiens, UniProt O75582)","enzyme activity, inhibitor",0.1 µM,inhibition,3.82%
[2H]c1cc(C)c(NC(=O)c2cnc(Nc3cc(N4CC[C@H](O)C4)nc(C)n3)s2)c(Cl)c1,BTK,"enzyme activity, inhibitor, mobility shift",1 nM,inhibition,72%
